Laboratory results published in article PMC3539145 (Scientific Reports, 2013).

Key:
[1] = test system: AC-overexpressing HEK 293 cells; assay: Cell viability of AC-overexpressing HEK 293 cells; assay type: cell-based, human
How it was run: (§1)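 Native HEK 293 cells and HEK 293 cells transfected with V5/His-tagged rat AC (pEF6 vector) and selected with G418 (0.3 mg/mL) are exposed to graded test-compound concentrations added in DMSO (final 0.1%). Cells are harvested, spun at 800xg for 10 min and resuspended in PBS. They are mixed 1:1 with 0.4% Trypan blue for 1 min, and viable cells are counted on a hemocytometer. Mean ± s.e.m., n = 4.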

AC [2] = molecular target: T1, AC (Homo sapiens, UniProt Q13510); assay: AC activity in lysates of treated intact SW403 cells; assay type: cell-based
T1 sequence (Q13510 22-395): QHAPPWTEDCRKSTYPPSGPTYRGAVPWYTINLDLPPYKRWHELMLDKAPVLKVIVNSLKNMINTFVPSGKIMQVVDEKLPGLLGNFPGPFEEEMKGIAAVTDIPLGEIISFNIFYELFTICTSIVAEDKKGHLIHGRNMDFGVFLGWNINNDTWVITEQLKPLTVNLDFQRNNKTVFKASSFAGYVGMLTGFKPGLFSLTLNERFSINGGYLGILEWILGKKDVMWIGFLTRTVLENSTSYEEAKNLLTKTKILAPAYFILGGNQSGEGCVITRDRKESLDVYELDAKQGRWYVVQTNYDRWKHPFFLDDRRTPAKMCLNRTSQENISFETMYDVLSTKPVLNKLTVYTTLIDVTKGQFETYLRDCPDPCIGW
How it was run: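 Intact cells were exposed to test compound at 0.3–10 µM, with AC activity read 3 h later in cell lysates. A time course used 3 µM over various intervals. Vehicle was 0.1% DMSO in DMEM. SW403 cells were grown in DMEM with 10% FBS at 37°C, 5% CO2. Data are mean ± s.e.m., n = 3–6, each assay in duplicate.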

AC [3] = molecular target: T1, AC; assay: AC activity in lysates of treated intact LNCaP cells; assay type: cell-based; conditions: 0.3–10 µM for 3 h; 3 µM for various time intervals
[4] = molecular target: human thymidylate synthase (h-TS) (Homo sapiens, UniProt P04818); assay: Human thymidylate synthase activity; assay type: biochemical
Sequence of human thymidylate synthase (h-TS) (P04818 whole entry): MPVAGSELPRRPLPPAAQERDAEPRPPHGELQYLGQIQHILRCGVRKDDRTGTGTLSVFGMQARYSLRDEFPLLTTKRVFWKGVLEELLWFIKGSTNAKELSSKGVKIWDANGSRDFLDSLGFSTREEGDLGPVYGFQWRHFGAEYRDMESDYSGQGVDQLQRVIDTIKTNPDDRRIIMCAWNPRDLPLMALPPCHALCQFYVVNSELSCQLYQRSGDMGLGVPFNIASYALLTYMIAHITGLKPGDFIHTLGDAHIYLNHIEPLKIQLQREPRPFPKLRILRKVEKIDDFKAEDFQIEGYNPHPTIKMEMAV

HEK 293 cells = assay: Cell viability of native HEK 293 cells; assay type: cell-based, human
How it was run: as §1

[5] = test system: mouse tissues (lungs and cerebral cortex); assay: Ceramide levels in mouse tissues after i.p. injection; assay type: in vivo; conditions: mice, 10 or 30 mg-kg^−1 i.p., lungs and brain cortex, 2 h
How it was run: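 Male Swiss Webster mice (20–35 g) receive test compound i.p. (10 or 30 mg-kg−1; 1 ml-kg−1) in 15% PEG, 15% Tween-80 and 70% saline, or vehicle alone. They are killed by cervical dislocation 2 h later. Lungs and cerebral cortex are snap-frozen in liquid nitrogen, stored at −80°C, and ceramide is measured by LC/MS. Mean ± s.e.m., n = 6.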

AC [6] = molecular target: T2, AC (Mus musculus, UniProt Q9WV54); assay: AC activity measured ex vivo in mouse tissues after i.p. injection; set-up: species or system mice; conditions: for AC activity in mouse lungs and brain cortex: 10 or 30 mg-kg^−1 i.p., ex vivo 2 h after injection
T2 sequence (Q9WV54 19-394): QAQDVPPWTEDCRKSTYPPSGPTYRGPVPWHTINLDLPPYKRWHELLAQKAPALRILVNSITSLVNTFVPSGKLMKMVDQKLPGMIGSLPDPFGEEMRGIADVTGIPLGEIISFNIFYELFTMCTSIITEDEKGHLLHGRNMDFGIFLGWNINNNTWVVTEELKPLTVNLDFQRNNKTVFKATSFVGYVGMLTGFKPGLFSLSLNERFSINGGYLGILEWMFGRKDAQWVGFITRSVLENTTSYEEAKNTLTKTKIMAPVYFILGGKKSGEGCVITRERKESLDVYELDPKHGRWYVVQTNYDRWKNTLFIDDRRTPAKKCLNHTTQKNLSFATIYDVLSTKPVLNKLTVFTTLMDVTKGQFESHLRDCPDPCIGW
How it was run: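 Male Swiss Webster mice (20–35 g) received test compound at 10 or 30 mg-kg−1 i.p. (1 ml-kg−1) in 15% polyethylene glycol/15% Tween-80/70% saline. Mice were killed by cervical dislocation 2 h after dosing. Lungs and brain cortex were frozen in liquid nitrogen and stored at −80°C. AC activity was measured ex vivo. Data are mean ± s.e.m., n = 6.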

AC [7] = conditions: read-out: AC IC50; in vitro, in keratinocytes; cited from earlier work
SW403 cells [8] = assay: Ceramide levels in SW403 cells; assay type: cell-based, human; conditions: 3 μM, 3 h
How it was run: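 SW403 human colon adenocarcinoma cells are grown in DMEM with 10% FBS at 37°C and 5% CO2. They are treated with test compound at 3 µM, or with vehicle (0.1% DMSO in DMEM), for 3 h. Ceramide species, including d18:1/14:0, 16:0 and 18:0, are identified and quantified by LC/MS. Values are compared with vehicle by one-way ANOVA with Tukey's test.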

SW403 cells [9] = assay: SW403 cell viability; assay type: cell-based, human; conditions: for interaction with taxol on SW403 cell viability / interaction with 5-FU on SW403 cell viability: isobolographic analyses; for interaction with 5-FU on SW403 cell viability: 5-FU 0.3 µM; for change in SW403 cell viability: single treatment, 3 μM, 3 h
How it was run: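 SW403 cells (2×10^5) are seeded the day before and treated in serum-free DMEM with test compound (0.1–100 µM) plus a partner drug (for 5-FU, 0.3 µM). Additions are repeated every 24 h over 72 h. Viability is read by Trypan blue exclusion on a hemocytometer. Interaction is assessed isobolographically, comparing experimental EC50 with the theoretical EC50 from the isobole equation.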

[10] = Homo sapiens, HEK293, 24 h, read-out: EC50 (cell death / cell viability)

CCCCCCNC(=O)n1cc(F)c(=O)[nH]c1=O [Carmofur, 1-hexylcarbamoyl-5-fluorouracil]
EC50 in AC-overexpressing cells relative to native cells ([1]; HEK 293-AC vs native HEK 293, 24 h): 50 fold
EC50 [1, 10]: 66 µM
AC activity in SW403 cells (AC [2]; 0.3–10 µM for 3 h, 3 µM for various time intervals): concentration- and time-dependent reduction
AC activity in LNCaP cells (AC [3]): inhibits AC
IC50 [4]: 1210 ± 190 µM
EC50 (HEK 293 cells; [10]): 1.4 µM
tissue ceramide content [5]: increases in tissue ceramide content
AC activity in mouse lungs and brain cortex (AC [6]; mice): dose-dependent inhibition

CCCCCCCCCCCCCC(=O)N[C@H](CO)[C@H](O)c1ccc([N+](=O)[O-])cc1 [Compound B13, (1R, 2R)-2-(N-tetradecanoylamino)-1-(4-nitrophenyl)-1,3-propanediol]
IC50 (AC [7]): ~10 µM

CCCCCCNC(=O)n1cc(Cl)c(=O)[nH]c1=O [ARN082, 5-chloro-N-hexyl-2,4-dioxo-pyrimidine-1-carboxamide]
IC50 [4]: 496 ± 82 µM

O=c1[nH]cc(F)c(=O)[nH]1 [Compound 5-FU, 5-fluorouracil, reference compound]
AC activity in SW403 cells (AC [2]; 3 μM, 3 h): did not cause any detectable changes
AC activity in mouse tissue (AC [6]; mice, 30 mg-kg^−1 i.p., 2 h, lungs (Figure 3A)): no statistically detectable effect
ceramide levels in SW403 cells (SW403 cells [8]): did not cause any detectable changes

CCCC[C@@H](C)[C@@H](OC(=O)C[C@@H](CC(=O)O)C(=O)O)[C@H](C[C@@H](C)C[C@H](O)CCCC[C@@H](O)C[C@H](O)[C@H](C)N)OC(=O)C[C@@H](CC(=O)O)C(=O)O [FB1, fumonisin B1]
effect of FB1 on carmofur induced cell death (HEK 293 cells; HEK 293 cells, combination of carmofur plus FB1, Trypan blue): does not decrease carmofur induced cell death

CCCCCCNC(=O)n1ccc(=O)[nH]c1=O [ARN080, N-hexyl-2,4-dioxo-pyrimidine-1-carboxamide]
IC50 [4]: 196 ± 27 µM
interaction with taxol on SW403 cell viability (SW403 cells [9]): Super-additive effects
interaction with 5-FU on SW403 cell viability (SW403 cells [9]): acted synergistically
change in SW403 cell viability (SW403 cells [9]): did not result in any statistically detectable change
AC activity in mouse lungs and brain cortex (AC [6]; mice): substantially reduced
ED50 (AC [6]; mouse, ip, 2 h, read-out: median inhibitory dose, ID50 (AC activity in vivo)): ~10 mg/kg
ceramide levels in SW403 cells (SW403 cells [8]): increased ceramide levels

CCCCCCNC(=O)n1cc(C(F)(F)F)c(=O)[nH]c1=O [ARN398, 5-trifluoromethyl-N-hexyl-2,4-dioxo-pyrimidine-1-carboxamide]
IC50 [4]: 1340 ± 268 µM
interaction with taxol on SW403 cell viability (SW403 cells [9]): Super-additive effects
interaction with 5-FU on SW403 cell viability (SW403 cells [9]): acted synergistically
change in SW403 cell viability (SW403 cells [9]): did not result in any statistically detectable change
ceramide levels in SW403 cells (SW403 cells [8]): increased ceramide levels

CCCCCCNC(=O)n1cc(C)c(=O)[nH]c1=O [ARN081, N-hexyl-5-methyl-2,4-dioxo-pyrimidine-1-carboxamide]
IC50 [4]: 762 ± 123 µM
